Data: ChEMBL document CHEMBL4257483, “Design, synthesis and bioactivities of phenithionate analogues or derivatives for anti-schistosomiasis” (Medchemcomm, 2018)
≈ marks a conversion by molar mass, not a printed value. Blank lines part the entries; values can stand above or below the compound they belong to. Calls of active or inactive are those of the source. The calls are words filed in the database; no cut-off is given here.

Columns and labels:
Schistosoma japonicum [1] = assay: Antischistosomal activity against Schistosoma japonicum larva derived from infected mouse assessed as reduction in larva viability after 72 hrs; format: functional, organism-based
Method in brief: (§1)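 Worms perfused with cold heparinised HBSS from mice infected percutaneously with S. japonicum cercariae: larvae at 15 days post-infection (260–280 cercariae), adults at 35 days (120–140 cercariae). Five male and female worms per well in 10% calf serum RPMI 1640 with penicillin, streptomycin and amphotericin B. Preincubated 4 h at 37 °C, 5% CO2, then compounds added and viability recorded over 72 h. IC50 taken at 50% survival. DMSO blank.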

[2] = Lipid/water partition coefficient, log P of the compound; format: physicochemical
Schistosoma japonicum [3] = assay: Antischistosomal activity against Schistosoma japonicum imago derived from infected mouse assessed as reduction in imago viability after 72 hrs; format: functional, organism-based; method in brief: as §1
[4] = Dissociation constant, pKa of the compound; format: physicochemical
Schistosoma mansoni = assay: Antischistosomal activity against Schistosoma mansoni imago derived from infected mouse at 20 ug/ml after 72 hrs; format: functional, organism-based
Schistosoma japonicum [5] = assay: Antischistosomal activity against Schistosoma japonicum infected in mouse at 25 mg/kg/day, po treated for 5 days measured after day 1 post last dose by ELISA; format: functional, organism-based
Method in brief: (§2)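 Male mice (20–22 g) infected via abdominal skin with 120–140 S. japonicum cercariae. From day 35 post-infection, dosed orally once daily for 5 days. Venous blood then clotted and centrifuged 15 min at 3500 rpm. Serum tested by triple dot ELISA and scored by spot colour: brown +++, yellow ++, slight yellow +, colourless –. DMSO blank.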

Schistosoma japonicum [6] = assay: Antischistosomal activity against Schistosoma japonicum infected in mouse at 50 mg/kg/day, po treated for 5 days measured after day 7 post last dose by ELISA; format: functional, organism-based; method in brief: as §2
Schistosoma japonicum [7] = assay: Antischistosomal activity against Schistosoma japonicum infected in mouse at 50 mg/kg/day, po treated for 5 days measured after day 6 post last dose by ELISA; format: functional, organism-based; method in brief: as §2
Schistosoma japonicum [8] = assay: Antischistosomal activity against Schistosoma japonicum infected in mouse at 25 mg/kg/day, po treated for 5 days measured after day 4 post last dose by ELISA; format: functional, organism-based; method in brief: as §2
Schistosoma japonicum [9] = assay: Antischistosomal activity against Schistosoma japonicum infected in mouse at 25 mg/kg/day, po treated for 5 days measured after day 3 post last dose by ELISA; format: functional, organism-based; method in brief: as §2
Schistosoma haematobium = assay: Antischistosomal activity against Schistosoma haematobium imago derived from infected mouse at 20 ug/ml after 72 hrs; format: functional, organism-based
Schistosoma japonicum [10] = assay: Antischistosomal activity against Schistosoma japonicum infected in mouse at 25 mg/kg/day, po treated for 5 days measured after day 7 post last dose by ELISA; format: functional, organism-based; method in brief: as §2
Schistosoma japonicum [11] = assay: Antischistosomal activity against Schistosoma japonicum infected in mouse at 25 mg/kg/day, po treated for 5 days measured after day 2 post last dose by ELISA; format: functional, organism-based; method in brief: as §2
Schistosoma japonicum [12] = assay: Antischistosomal activity against Schistosoma japonicum infected in mouse at 50 mg/kg/day, po treated for 5 days measured after day 5 post last dose by ELISA; format: functional, organism-based; method in brief: as §2
Schistosoma japonicum [13] = assay: Antischistosomal activity against Schistosoma japonicum infected in mouse at 50 mg/kg/day, po treated for 5 days measured after day 4 post last dose by ELISA; format: functional, organism-based; method in brief: as §2
Schistosoma japonicum [14] = assay: Antischistosomal activity against Schistosoma japonicum infected in mouse at 50 mg/kg/day, po treated for 5 days measured after day 1 post last dose by ELISA; format: functional, organism-based; method in brief: as §2
[15] = Acute toxicity in po dosed mouse infected with Schistosoma japonicum treated for 5 days; format: organism-based; conditions: in vivo
Schistosoma japonicum [16] = assay: Antischistosomal activity against Schistosoma japonicum infected in mouse at 50 mg/kg/day, po treated for 5 days measured after day 9 post last dose by ELISA; format: functional, organism-based; method in brief: as §2
Schistosoma japonicum [17] = assay: Antischistosomal activity against Schistosoma japonicum infected in mouse at 25 mg/kg/day, po treated for 5 days measured after day 9 post last dose by ELISA; format: functional, organism-based; method in brief: as §2
Schistosoma japonicum [18] = assay: Antischistosomal activity against Schistosoma japonicum infected in mouse at 50 mg/kg/day, po treated for 5 days measured after day 3 post last dose by ELISA; format: functional, organism-based; method in brief: as §2
Schistosoma japonicum [19] = assay: Antischistosomal activity against Schistosoma japonicum infected in mouse at 25 mg/kg/day, po treated for 5 days measured after day 8 post last dose by ELISA; format: functional, organism-based; method in brief: as §2
Schistosoma japonicum [20] = assay: Antischistosomal activity against Schistosoma japonicum infected in mouse at 25 mg/kg/day, po treated for 5 days measured after day 6 post last dose by ELISA; format: functional, organism-based; method in brief: as §2
Schistosoma japonicum [21] = assay: Antischistosomal activity against Schistosoma japonicum infected in mouse at 50 mg/kg/day, po treated for 5 days measured after day 8 post last dose by ELISA; format: functional, organism-based; method in brief: as §2
Schistosoma japonicum [22] = assay: Antischistosomal activity against Schistosoma japonicum infected in mouse at 25 mg/kg/day, po treated for 5 days measured after day 5 post last dose by ELISA; format: functional, organism-based; method in brief: as §2
Schistosoma japonicum [23] = assay: Antischistosomal activity against Schistosoma japonicum infected in mouse at 50 mg/kg/day, po treated for 5 days measured after day 2 post last dose by ELISA; format: functional, organism-based; method in brief: as §2
Schistosoma japonicum [24] = assay: Antischistosomal activity against Schistosoma japonicum imago derived from infected mouse at 20 ug/ml after 72 hrs; format: functional, organism-based; method in brief: as §1

logP [2]: 5.96
IC50 (Schistosoma japonicum [3]): 33.7 µg/mL (≈ 72.8 µM)
pKa [4]: 9.02
Structure (SMILES): CC(=O)Nc1ccc(OC(=S)Nc2ccc(Sc3ccc(C(F)(F)F)cc3)cc2)cc1
IC50 (Schistosoma japonicum [1]): 19 µg/mL (≈ 41.1 µM)

logP [2]: 6.07
IC50 (Schistosoma japonicum [3]): 20.1 µg/mL (≈ 40.6 µM)
pKa [4]: 9.01
Structure (SMILES): CC(=O)Nc1ccc(OC(=S)Nc2ccc(Nc3ccc(C(Cl)(Cl)Cl)cc3)cc2)cc1
IC50 (Schistosoma japonicum [1]): 11.6 µg/mL (≈ 23.4 µM)

Structure (SMILES): Oc1ccc(OC(=S)Nc2ccc(Nc3ccc(C(F)(F)F)cc3)cc2)cc1
Activity (Schistosoma mansoni): inactive
Activity (Schistosoma japonicum [5]): Active
Activity (Schistosoma japonicum [6]): inactive
Activity (Schistosoma japonicum [7]): inactive
Activity (Schistosoma japonicum [8]): Active
Activity (Schistosoma japonicum [9]): Active
Activity (Schistosoma haematobium): inactive
IC50 (Schistosoma japonicum [1]): 5.43 µg/mL (≈ 13.4 µM)
Activity (Schistosoma japonicum [10]): inactive
Activity (Schistosoma japonicum [11]): Active
logP [2]: 6.04
Activity (Schistosoma japonicum [12]): inactive
Activity (Schistosoma japonicum [13]): inactive
Activity (Schistosoma japonicum [14]): Active
LD50 at 120 h [15]: > 500 mg/kg
Activity (Schistosoma japonicum [16]): inactive
Activity (Schistosoma japonicum [17]): inactive
Activity (Schistosoma japonicum [18]): Active
Activity (Schistosoma japonicum [19]): inactive
IC50 (Schistosoma japonicum [3]): 6.68 µg/mL (≈ 16.5 µM)
Activity (Schistosoma japonicum [20]): inactive
Activity (Schistosoma japonicum [21]): inactive
Activity (Schistosoma japonicum [22]): Active
Activity (Schistosoma japonicum [23]): Active
Activity (Schistosoma japonicum [24]): Active
pKa [4]: 9.23

Structure (SMILES): O=[N+]([O-])c1ccc(Nc2ccc(NC(=S)Oc3ccc(O)cc3)cc2)cc1
Activity (Schistosoma mansoni): inactive
Activity (Schistosoma japonicum [5]): Active
Activity (Schistosoma japonicum [6]): inactive
Activity (Schistosoma japonicum [7]): inactive
Activity (Schistosoma japonicum [8]): Active
Activity (Schistosoma japonicum [9]): Active
Activity (Schistosoma haematobium): inactive
IC50 (Schistosoma japonicum [1]): 6.42 µg/mL (≈ 16.8 µM)
Activity (Schistosoma japonicum [10]): Active
Activity (Schistosoma japonicum [11]): Active
logP [2]: 4.54
Activity (Schistosoma japonicum [12]): Active
Activity (Schistosoma japonicum [13]): Active
Activity (Schistosoma japonicum [14]): Active
LD50 at 120 h [15]: 280 mg/kg
Activity (Schistosoma japonicum [16]): inactive
Activity (Schistosoma japonicum [17]): inactive
Activity (Schistosoma japonicum [18]): Active
Activity (Schistosoma japonicum [19]): inactive
IC50 (Schistosoma japonicum [3]): 8.05 µg/mL (≈ 21.1 µM)
Activity (Schistosoma japonicum [20]): Active
Activity (Schistosoma japonicum [21]): inactive
Activity (Schistosoma japonicum [22]): Active
Activity (Schistosoma japonicum [23]): Active
Activity (Schistosoma japonicum [24]): Active
pKa [4]: 9.22

logP [2]: 5.32
IC50 (Schistosoma japonicum [3]): 20 µg/mL (≈ 44.9 µM)
pKa [4]: 9.05
Structure (SMILES): CC(=O)Nc1ccc(OC(=S)Nc2ccc(Nc3ccc(C(F)(F)F)cc3)cc2)cc1
IC50 (Schistosoma japonicum [1]): 11.2 µg/mL (≈ 25.1 µM)

logP [2]: 5.25
IC50 (Schistosoma japonicum [3]): 30.5 µg/mL (≈ 76.6 µM)
pKa [4]: 9.21
Structure (SMILES): O=[N+]([O-])c1ccc(Sc2ccc(NC(=S)Oc3ccc(O)cc3)cc2)cc1
IC50 (Schistosoma japonicum [1]): 15.7 µg/mL (≈ 39.3 µM)

Structure (SMILES): O=[N+]([O-])c1ccc(Nc2ccc(NC(=S)Oc3ccccc3)cc2)cc1
Activity (Schistosoma japonicum [5]): Active
Activity (Schistosoma japonicum [8]): Active
Activity (Schistosoma japonicum [9]): Active
IC50 (Schistosoma japonicum [1]): 6.53 µg/mL (≈ 17.9 µM)
Activity (Schistosoma japonicum [10]): Active
Activity (Schistosoma japonicum [11]): Active
Activity (Schistosoma japonicum [14]): Active
LD50 at 120 h [15]: 310 mg/kg
Activity (Schistosoma japonicum [17]): Active
Activity (Schistosoma japonicum [19]): Active
IC50 (Schistosoma japonicum [3]): 8.21 µg/mL (≈ 22.5 µM)
Activity (Schistosoma japonicum [20]): Active
Activity (Schistosoma japonicum [22]): Active

Structure (SMILES): Oc1ccc(OC(=S)Nc2ccc(Nc3ccc(C(Cl)(Cl)Cl)cc3)cc2)cc1
Activity (Schistosoma mansoni): inactive
Activity (Schistosoma japonicum [5]): Active
Activity (Schistosoma japonicum [8]): Active
Activity (Schistosoma japonicum [9]): Active
Activity (Schistosoma haematobium): inactive
IC50 (Schistosoma japonicum [1]): 7.35 µg/mL (≈ 16.2 µM)
Activity (Schistosoma japonicum [10]): Active
Activity (Schistosoma japonicum [11]): Active
logP [2]: 6.79
Activity (Schistosoma japonicum [14]): inactive
LD50 at 120 h [15]: > 500 mg/kg
Activity (Schistosoma japonicum [17]): Active
Activity (Schistosoma japonicum [19]): Active
IC50 (Schistosoma japonicum [3]): 12.4 µg/mL (≈ 27.3 µM)
Activity (Schistosoma japonicum [20]): Active
Activity (Schistosoma japonicum [24]): Active
pKa [4]: 9.23

logP [2]: 5.41
IC50 (Schistosoma japonicum [3]): 17.3 µg/mL (≈ 38.7 µM)
pKa [4]: 9.03
Structure (SMILES): CC(=O)Nc1ccc(OC(=S)Nc2ccc(Oc3ccc(C(F)(F)F)cc3)cc2)cc1
IC50 (Schistosoma japonicum [1]): 10.4 µg/mL (≈ 23.2 µM)

logP [2]: 6.16
IC50 (Schistosoma japonicum [3]): 18.3 µg/mL (≈ 36.9 µM)
pKa [4]: 9.02
Structure (SMILES): CC(=O)Nc1ccc(OC(=S)Nc2ccc(Oc3ccc(C(Cl)(Cl)Cl)cc3)cc2)cc1
IC50 (Schistosoma japonicum [1]): 10.2 µg/mL (≈ 20.6 µM)
